# According to the M2OR odorant receptor database:
# Experiments:
# Details in all cases: stereoisomer not certain
# [1] = target: T1, UniProt Q8VGZ2
# T1 sequence (whole entry): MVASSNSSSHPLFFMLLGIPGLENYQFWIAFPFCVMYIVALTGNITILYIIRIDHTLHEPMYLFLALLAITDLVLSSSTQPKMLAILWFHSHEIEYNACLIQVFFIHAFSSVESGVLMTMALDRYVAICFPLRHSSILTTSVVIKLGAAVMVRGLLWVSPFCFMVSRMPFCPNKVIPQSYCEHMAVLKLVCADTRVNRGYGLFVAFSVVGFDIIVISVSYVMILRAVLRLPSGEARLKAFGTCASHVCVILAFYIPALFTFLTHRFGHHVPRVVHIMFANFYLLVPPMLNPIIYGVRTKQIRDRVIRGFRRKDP
# Method in brief: (§1)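 Whether a receptor–molecule pair is responsive (active) rests on the original authors' judgment that its measured signal was statistically different from baseline. Pairs without that judgment are non-responsive (inactive). Sources used varied assay methods, commonly transient luciferase assays in mammalian cell lines.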
# [2] = target: T2, UniProt Q8VGZ7
# T2 sequence (whole entry): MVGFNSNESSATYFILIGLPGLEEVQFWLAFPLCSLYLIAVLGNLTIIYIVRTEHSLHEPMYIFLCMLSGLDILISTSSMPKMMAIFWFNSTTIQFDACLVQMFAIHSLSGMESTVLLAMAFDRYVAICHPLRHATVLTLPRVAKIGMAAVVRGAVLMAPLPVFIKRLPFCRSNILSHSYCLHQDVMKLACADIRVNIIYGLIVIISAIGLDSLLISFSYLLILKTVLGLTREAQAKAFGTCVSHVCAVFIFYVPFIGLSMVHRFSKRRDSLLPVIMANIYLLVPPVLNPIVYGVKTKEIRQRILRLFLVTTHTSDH
# Method in brief: as §1
# [3] = target: T3, UniProt Q8VH16
# T3 sequence (whole entry): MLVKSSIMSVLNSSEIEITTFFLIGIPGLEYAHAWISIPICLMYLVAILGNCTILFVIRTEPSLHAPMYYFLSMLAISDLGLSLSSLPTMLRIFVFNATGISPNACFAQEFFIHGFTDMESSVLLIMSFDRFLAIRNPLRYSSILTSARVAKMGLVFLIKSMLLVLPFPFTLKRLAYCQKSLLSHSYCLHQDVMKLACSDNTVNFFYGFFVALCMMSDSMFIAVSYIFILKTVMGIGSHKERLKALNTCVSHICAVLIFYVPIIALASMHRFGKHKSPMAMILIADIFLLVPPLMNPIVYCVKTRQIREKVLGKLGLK
# Method in brief: as §1
# [4] = target: T4, UniProt Q8VH20
# T4 sequence (whole entry): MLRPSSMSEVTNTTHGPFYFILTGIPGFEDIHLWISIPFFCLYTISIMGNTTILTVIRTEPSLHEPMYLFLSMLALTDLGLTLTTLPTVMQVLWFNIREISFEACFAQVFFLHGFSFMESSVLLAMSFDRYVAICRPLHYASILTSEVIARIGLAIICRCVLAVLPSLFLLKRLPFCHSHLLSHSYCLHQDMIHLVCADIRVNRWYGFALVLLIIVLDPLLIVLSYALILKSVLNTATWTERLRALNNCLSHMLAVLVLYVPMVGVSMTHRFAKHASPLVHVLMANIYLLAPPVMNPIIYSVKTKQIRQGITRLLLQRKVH
# Method in brief: as §1
# [5] = target: T5, UniProt Q8VH21
# T5 sequence (whole entry): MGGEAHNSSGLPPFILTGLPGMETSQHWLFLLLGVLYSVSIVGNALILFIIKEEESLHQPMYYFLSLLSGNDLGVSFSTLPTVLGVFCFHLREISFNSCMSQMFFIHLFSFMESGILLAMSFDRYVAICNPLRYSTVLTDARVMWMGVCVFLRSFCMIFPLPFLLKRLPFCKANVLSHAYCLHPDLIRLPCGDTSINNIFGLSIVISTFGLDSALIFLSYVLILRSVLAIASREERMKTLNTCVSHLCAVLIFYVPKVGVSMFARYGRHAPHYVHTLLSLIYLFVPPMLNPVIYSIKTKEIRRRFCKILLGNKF
# Method in brief: as §1
# [6] = target: T6, UniProt Q924H8
# T6 sequence (whole entry): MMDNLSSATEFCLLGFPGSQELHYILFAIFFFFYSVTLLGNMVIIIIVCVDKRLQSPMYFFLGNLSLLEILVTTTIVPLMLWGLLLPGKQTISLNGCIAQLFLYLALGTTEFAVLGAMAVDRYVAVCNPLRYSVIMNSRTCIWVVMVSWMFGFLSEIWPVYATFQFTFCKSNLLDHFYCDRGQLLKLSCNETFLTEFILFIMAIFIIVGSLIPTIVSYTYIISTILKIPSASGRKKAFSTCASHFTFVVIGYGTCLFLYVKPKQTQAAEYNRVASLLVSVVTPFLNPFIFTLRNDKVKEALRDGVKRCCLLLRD
# Method in brief: as §1
# [7] = target: T7, UniProt Q99NH4
# T7 sequence (whole entry): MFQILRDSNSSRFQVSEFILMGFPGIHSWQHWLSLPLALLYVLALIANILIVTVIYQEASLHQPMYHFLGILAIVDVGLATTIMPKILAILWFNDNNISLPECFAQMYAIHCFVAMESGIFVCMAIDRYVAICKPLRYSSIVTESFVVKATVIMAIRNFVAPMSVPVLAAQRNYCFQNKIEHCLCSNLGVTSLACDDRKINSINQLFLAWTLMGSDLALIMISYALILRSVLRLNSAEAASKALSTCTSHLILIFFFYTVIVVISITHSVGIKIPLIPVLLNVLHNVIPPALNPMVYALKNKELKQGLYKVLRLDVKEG
# Method in brief: as §1
# [8] = target: T8, UniProt Q920P1
# T8 sequence (whole entry): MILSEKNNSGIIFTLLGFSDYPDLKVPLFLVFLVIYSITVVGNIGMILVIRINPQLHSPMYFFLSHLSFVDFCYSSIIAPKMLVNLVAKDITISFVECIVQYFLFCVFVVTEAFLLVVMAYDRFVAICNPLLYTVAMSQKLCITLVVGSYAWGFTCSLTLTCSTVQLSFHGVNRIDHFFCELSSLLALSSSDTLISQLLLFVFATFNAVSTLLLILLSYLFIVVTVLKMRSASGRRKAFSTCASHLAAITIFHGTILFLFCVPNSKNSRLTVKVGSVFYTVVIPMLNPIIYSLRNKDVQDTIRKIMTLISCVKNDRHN
# Method in brief: as §1
# [9] = target: T9, UniProt Q920P2
# T9 sequence (whole entry): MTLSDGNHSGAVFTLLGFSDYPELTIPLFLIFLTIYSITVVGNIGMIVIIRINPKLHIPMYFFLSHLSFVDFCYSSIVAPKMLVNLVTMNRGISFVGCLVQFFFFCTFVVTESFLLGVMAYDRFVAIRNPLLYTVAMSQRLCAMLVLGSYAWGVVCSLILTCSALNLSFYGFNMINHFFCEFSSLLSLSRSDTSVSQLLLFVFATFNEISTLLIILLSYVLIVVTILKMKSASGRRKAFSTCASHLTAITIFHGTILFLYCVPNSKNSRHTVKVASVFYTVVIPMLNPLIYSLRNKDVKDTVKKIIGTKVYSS
# Method in brief: as §1
# [10] = target: T10, UniProt Q8VH18
# T10 sequence (whole entry): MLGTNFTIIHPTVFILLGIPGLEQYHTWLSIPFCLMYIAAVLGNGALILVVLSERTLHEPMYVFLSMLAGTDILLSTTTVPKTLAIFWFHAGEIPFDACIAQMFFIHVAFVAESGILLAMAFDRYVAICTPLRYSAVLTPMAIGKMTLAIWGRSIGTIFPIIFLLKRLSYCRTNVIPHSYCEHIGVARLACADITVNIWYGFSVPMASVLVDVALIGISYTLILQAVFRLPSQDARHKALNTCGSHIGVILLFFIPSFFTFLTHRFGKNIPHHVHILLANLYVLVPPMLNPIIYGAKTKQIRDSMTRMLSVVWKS
# Method in brief: as §1
# [11] = target: T11, UniProt Q9WU94
# T11 sequence (whole entry): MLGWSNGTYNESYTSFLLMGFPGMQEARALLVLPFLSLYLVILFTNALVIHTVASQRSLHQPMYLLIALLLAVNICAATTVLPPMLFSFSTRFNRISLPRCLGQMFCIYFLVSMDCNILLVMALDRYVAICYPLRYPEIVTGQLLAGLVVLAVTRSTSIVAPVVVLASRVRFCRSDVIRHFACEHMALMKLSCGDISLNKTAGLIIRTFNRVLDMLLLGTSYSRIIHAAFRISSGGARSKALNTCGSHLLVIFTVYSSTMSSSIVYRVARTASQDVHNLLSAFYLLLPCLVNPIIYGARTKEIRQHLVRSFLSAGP
# Method in brief: as §1
# 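Note: active if original authors judged signal statistically different from baseline.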
smiles,measurement,setting,value
CC(CC=O)CCCC(C)(C)O (centres undefined),odorant receptor agonist call,[1],inactive
same,odorant receptor agonist call,[2],inactive
same,odorant receptor agonist call,[3],inactive
same,odorant receptor agonist call,[4],inactive
same,odorant receptor agonist call,[5],inactive
same,odorant receptor agonist call,[6],inactive
O=C(O)CCCCCCCCCCC(=O)O,odorant receptor agonist call,[7],inactive
CCCCCCCCCCCC(=O)O,odorant receptor agonist call,[7],inactive
CCc1occc(=O)c1O,odorant receptor agonist call,[1],inactive
same,odorant receptor agonist call,[2],inactive
same,odorant receptor agonist call,[3],inactive
same,odorant receptor agonist call,[4],inactive
same,odorant receptor agonist call,[5],inactive
same,odorant receptor agonist call,[6],inactive
O=C(O)CCCCCCCCCC(=O)O,odorant receptor agonist call,[7],inactive
O=C(O)CCCCCCCCCBr,odorant receptor agonist call,[7],inactive
O=C([O-])CCCC(=O)[O-].[H+].[H+],odorant receptor agonist call,[7],inactive
CC(C)=C1CCC(C)CC1=O (centres undefined),odorant receptor agonist call,[1],inactive
same,odorant receptor agonist call,[2],inactive
same,odorant receptor agonist call,[3],inactive
same,odorant receptor agonist call,[4],inactive
same,odorant receptor agonist call,[5],inactive
same,odorant receptor agonist call,[6],inactive
OCCc1ccccc1,odorant receptor agonist call,[1],inactive
same,odorant receptor agonist call,[2],inactive
same,odorant receptor agonist call,[3],inactive
same,odorant receptor agonist call,[4],inactive
same,odorant receptor agonist call,[5],inactive
same,odorant receptor agonist call,[6],inactive
CCc1ccc(O)c(OC)c1,odorant receptor agonist call,[8],inactive
CC(C=O)Cc1ccc(C(C)(C)C)cc1 (centres undefined),odorant receptor agonist call,[8],inactive
same,odorant receptor agonist call,[9],inactive
CCOC(=O)C(C)CC (centres undefined),odorant receptor agonist call,[1],inactive
same,odorant receptor agonist call,[2],inactive
same,odorant receptor agonist call,[3],inactive
same,odorant receptor agonist call,[4],inactive
same,odorant receptor agonist call,[5],inactive
same,odorant receptor agonist call,[6],inactive
CCCCCCC(=O)OCCCC,odorant receptor agonist call,[1],inactive
same,odorant receptor agonist call,[2],inactive
same,odorant receptor agonist call,[3],inactive
same,odorant receptor agonist call,[4],inactive
same,odorant receptor agonist call,[5],inactive
same,odorant receptor agonist call,[6],inactive
C=C(C)C1CCC2(C)OC2C1 (centres undefined),odorant receptor agonist call,[1],inactive
same,odorant receptor agonist call,[2],inactive
same,odorant receptor agonist call,[3],inactive
same,odorant receptor agonist call,[4],inactive
same,odorant receptor agonist call,[5],inactive
same,odorant receptor agonist call,[6],inactive
CCCCCCCCCCCO,odorant receptor agonist call,[1],inactive
same,odorant receptor agonist call,[2],inactive
same,odorant receptor agonist call,[3],inactive
same,odorant receptor agonist call,[4],inactive
same,odorant receptor agonist call,[5],inactive
same,odorant receptor agonist call,[6],inactive
CCCCOC(=O)CCC,odorant receptor agonist call,[10],inactive
same,odorant receptor agonist call,[11],inactive
C=C(CC)CCCC(C)(C)O,odorant receptor agonist call,[1],inactive
same,odorant receptor agonist call,[2],inactive
same,odorant receptor agonist call,[3],inactive
same,odorant receptor agonist call,[4],inactive
same,odorant receptor agonist call,[5],inactive
same,odorant receptor agonist call,[6],inactive
O=C(O)C1CCC1,odorant receptor agonist call,[1],inactive
same,odorant receptor agonist call,[2],inactive
same,odorant receptor agonist call,[3],inactive
same,odorant receptor agonist call,[4],inactive
same,odorant receptor agonist call,[5],active
same,odorant receptor agonist call,[6],inactive
C=CC(=O)CCCCC,odorant receptor agonist call,[1],inactive
same,odorant receptor agonist call,[2],inactive
same,odorant receptor agonist call,[3],inactive
same,odorant receptor agonist call,[4],inactive
same,odorant receptor agonist call,[5],inactive
same,odorant receptor agonist call,[6],inactive
CCCCCCC(C)O (centres undefined),odorant receptor agonist call,[1],inactive
same,odorant receptor agonist call,[2],inactive
same,odorant receptor agonist call,[3],inactive
same,odorant receptor agonist call,[4],inactive
same,odorant receptor agonist call,[5],inactive
same,odorant receptor agonist call,[6],inactive
CCC=CCCC=CC=O,odorant receptor agonist call,[1],inactive
same,odorant receptor agonist call,[2],inactive
same,odorant receptor agonist call,[3],inactive
same,odorant receptor agonist call,[4],inactive
same,odorant receptor agonist call,[5],inactive
same,odorant receptor agonist call,[6],inactive
CCc1ccccc1O,odorant receptor agonist call,[1],inactive
same,odorant receptor agonist call,[2],inactive
same,odorant receptor agonist call,[3],inactive
same,odorant receptor agonist call,[4],inactive
same,odorant receptor agonist call,[5],inactive
same,odorant receptor agonist call,[6],inactive
CC1CC=CCCCCCCCCCC(=O)C1 (centres undefined),odorant receptor agonist call,[1],inactive
same,odorant receptor agonist call,[2],inactive
same,odorant receptor agonist call,[3],inactive
same,odorant receptor agonist call,[4],inactive
same,odorant receptor agonist call,[5],inactive
same,odorant receptor agonist call,[6],active
C=CC(C)=CCC=C(C)CCC=C(C)C,odorant receptor agonist call,[1],inactive
same,odorant receptor agonist call,[2],inactive
same,odorant receptor agonist call,[3],inactive
same,odorant receptor agonist call,[4],inactive
same,odorant receptor agonist call,[5],inactive
same,odorant receptor agonist call,[6],inactive
C=CCc1ccc(OCC)c(OC)c1,odorant receptor agonist call,[8],inactive
CCCCCC(C=O)=Cc1ccccc1,odorant receptor agonist call,[1],inactive
same,odorant receptor agonist call,[2],inactive
same,odorant receptor agonist call,[3],inactive
same,odorant receptor agonist call,[4],inactive
same,odorant receptor agonist call,[5],inactive
same,odorant receptor agonist call,[6],inactive
CCc1ccc(O)cc1,odorant receptor agonist call,[1],inactive
same,odorant receptor agonist call,[2],inactive
same,odorant receptor agonist call,[3],inactive
same,odorant receptor agonist call,[4],inactive
same,odorant receptor agonist call,[5],inactive
same,odorant receptor agonist call,[6],inactive
